Test results as given in ChEMBL document CHEMBL1132117, “Novel potential agents for human cytomegalovirus infection: synthesis and antiviral activity evaluation of benzothiadiazine dioxide acyclonucleosides” (J Med Chem, 1999).
≈ marks a conversion by molar mass, not a printed value.

Columns and labels:
[1] = tested on: Human immunodeficiency virus 1; assay: Concentration of the required to protect CEM cells of Human T-lymphocyte against Cytopathogenicity of HIV-1(III-B) by 50%; format: functional, organism-based; conditions: Human immunodeficiency virus 1, CCRF-CEM
Summary of the method: (§1)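 CEM cells at 4 × 10⁵ cells/mL infected with HIV-1 (IIIB) or HIV-2 (ROD) at ~100 CCID₅₀/mL, then mixed with serial compound dilutions. Giant cell formation scored microscopically after 4 days. Triplicate assays.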

[2] = tested on: Human immunodeficiency virus 2; assay: Concentration of the required to protect CEM cells of Human T-lymphocyte against Cytopathogenicity of HIV-2 by 50%; format: functional, organism-based; conditions: Human immunodeficiency virus 2, CCRF-CEM; summary of the method: as §1
CCRF-CEM = assay: The concentration required to reduce 50% cell viability on CEM cells of Human T-lymphocyte; format: functional
Summary of the method: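 Uninfected CEM cells exposed to compound dilutions. Triplicate assays.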

HEL [3] = assay: The concentration required to reduce cell growth by 50% was measured on Human Embryonic Lung (HEL) cells; format: functional
Summary of the method: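 HEL fibroblasts seeded at 5 × 10³ cells/well and grown 24 h, then given compound dilutions in duplicate. Cells counted with a Coulter counter after 3 days at 37 °C in 5% CO₂.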

HEL [4] = assay: The minimum cytotoxic concentration was measured on Human Embryonic Lung (HEL) cells; format: functional
Summary of the method: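 Minimum toxic concentration is the lowest concentration giving a microscopically detectable change in morphology of normal HEL cells. Duplicate assays.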

Human betaherpesvirus 5 [5] = assay: The concentration required to reduce virus plaque formation by 50% was measured on AD-169 strains of human cytomegalovirus; format: functional, organism-based
Human betaherpesvirus 5 [6] = assay: The concentration required to reduce virus plaque formation by 50% was measured on Davis strains of human cytomegalovirus; format: functional, organism-based
Human alphaherpesvirus 3 [7] = assay: The concentration required to reduce virus plaque formation by 50% was measured on 07/1 strain of VZV expressing viral thymidine kinase(TK-); format: functional, organism-based
Human alphaherpesvirus 3 [8] = assay: The concentration required to reduce virus plaque formation by 50% was measured on OKA strain of VZV expressing viral thymidine kinase(TK+); format: functional, organism-based
Human alphaherpesvirus 3 [9] = assay: The concentration required to reduce virus plaque formation by 50% was measured on YS strain of VZV expressing viral thymidine kinase(TK+); format: functional, organism-based
Human alphaherpesvirus 3 [10] = assay: The concentration required to reduce virus plaque formation by 50% was measured on YS/Rstrain of VZV expressing viral thymidine kinase(TK-); format: functional, organism-based

| Structure (SMILES) | EC50 [1] | EC50 [2] | CC50 (CCRF-CEM) | CC50 (HEL [3]) | MCC (HEL [4]) | IC50 (Human betaherpesvirus 5 [5]) | IC50 (Human betaherpesvirus 5 [6]) | IC50 (Human alphaherpesvirus 3 [7]) | IC50 (Human alphaherpesvirus 3 [8]) | IC50 (Human alphaherpesvirus 3 [9]) | IC50 (Human alphaherpesvirus 3 [10]) |
| --- | --- | --- | --- | --- | --- | --- | --- | --- | --- | --- | --- |
| O=C1c2ccccc2N(COCc2ccccc2)S(=O)(=O)N1Cc1ccccc1 | > 8 µg/mL | > 8 µg/mL | 25 µg/mL (≈ 61.2 µM) | > 50 µg/mL | > 50 µg/mL | 8 µg/mL (≈ 19.6 µM) | 11 µg/mL (≈ 26.9 µM) | > 5 µg/mL | 20 µg/mL (≈ 49 µM) | 20 µg/mL (≈ 49 µM) | > 5 µg/mL |
| O=C1NS(=O)(=O)N(COCc2ccccc2)c2ccccc21 | > 40 µg/mL | > 40 µg/mL | > 200 µg/mL | > 50 µg/mL | > 50 µg/mL | > 50 µg/mL | > 50 µg/mL | > 50 µg/mL | > 50 µg/mL | > 50 µg/mL | > 50 µg/mL |
| CC(=O)OCCOCN1C(=O)c2ccccc2NS1(=O)=O | > 200 µg/mL | > 200 µg/mL | > 200 µg/mL | > 200 µg/mL | > 50 µg/mL | > 50 µg/mL | > 50 µg/mL | > 50 µg/mL | > 50 µg/mL | > 50 µg/mL | > 50 µg/mL |
| CC(=O)OCCOCN1c2ccccc2C(=O)NS1(=O)=O | > 200 µg/mL | > 200 µg/mL | > 200 µg/mL | > 200 µg/mL | > 50 µg/mL | > 50 µg/mL | > 50 µg/mL | > 50 µg/mL | > 50 µg/mL | > 50 µg/mL | > 50 µg/mL |
| CCCOCN1c2ccccc2C(=O)NS1(=O)=O | > 40 µg/mL | > 40 µg/mL | > 200 µg/mL | > 50 µg/mL | > 50 µg/mL | > 50 µg/mL | > 50 µg/mL | > 50 µg/mL | > 50 µg/mL | > 50 µg/mL | > 50 µg/mL |
| O=C1c2ccccc2NS(=O)(=O)N1COCCO | > 40 µg/mL | > 40 µg/mL | > 200 µg/mL | 160 µg/mL (≈ 588 µM) | > 50 µg/mL | > 50 µg/mL | > 50 µg/mL | > 50 µg/mL | > 50 µg/mL | > 50 µg/mL | > 50 µg/mL |
| C#CCOCN1c2ccccc2C(=O)N(Cc2ccccc2)S1(=O)=O | > 8 µg/mL | > 8 µg/mL | 23 µg/mL (≈ 64.5 µM) | > 50 µg/mL | 50 µg/mL | 12 µg/mL (≈ 33.7 µM) | 12 µg/mL (≈ 33.7 µM) | 11 µg/mL (≈ 30.9 µM) | 21 µg/mL (≈ 58.9 µM) | 24 µg/mL (≈ 67.3 µM) | 13 µg/mL (≈ 36.5 µM) |
| O=C1NS(=O)(=O)N(COCCO)c2ccccc21 | > 40 µg/mL | > 40 µg/mL | 15 µg/mL (≈ 55.1 µM) | 112 µg/mL (≈ 411 µM) | > 50 µg/mL | > 50 µg/mL | > 50 µg/mL | > 50 µg/mL | > 50 µg/mL | > 50 µg/mL | > 50 µg/mL |
| CC(=O)OCCOCN1c2ccccc2C(=O)N(Cc2ccccc2)S1(=O)=O | > 40 µg/mL | > 40 µg/mL | 103 µg/mL (≈ 255 µM) | 100 µg/mL (≈ 247 µM) | 50 µg/mL | > 20 µg/mL | > 50 µg/mL | 44 µg/mL (≈ 109 µM) | 42 µg/mL (≈ 104 µM) | > 50 µg/mL | > 20 µg/mL |
| O=C1c2ccccc2NS(=O)(=O)N1Cc1ccccc1 | > 200 µg/mL | > 200 µg/mL | > 200 µg/mL | > 50 µg/mL | 50 µg/mL | > 20 µg/mL | > 20 µg/mL | 48 µg/mL (≈ 166 µM) | > 50 µg/mL | > 50 µg/mL | > 50 µg/mL |
| Nc1nc2c(ncn2COCCO)c(=O)[nH]1 [ACYCLOVIR] | – | – | – | > 200 µg/mL | > 50 µg/mL | – | – | – | – | – | – |
| Nc1nc2c(ncn2COC(CO)CO)c(=O)[nH]1 [GANCICLOVIR] | – | – | – | > 50 µg/mL | > 50 µg/mL | 1.2 µg/mL (≈ 4.7 µM) | 1.9 µg/mL (≈ 7.44 µM) | – | – | – | – |
| O=C(OCCOCN1c2ccccc2C(=O)N(Cc2ccccc2)S1(=O)=O)c1ccccc1 | > 40 µg/mL | > 40 µg/mL | 100 µg/mL (≈ 214 µM) | 17 µg/mL (≈ 36.4 µM) | 50 µg/mL | 13 µg/mL (≈ 27.9 µM) | > 20 µg/mL | > 20 µg/mL | > 20 µg/mL | > 20 µg/mL | 12 µg/mL (≈ 25.7 µM) |
| O=C1c2ccccc2N(COCCO)S(=O)(=O)N1Cc1ccccc1 | > 40 µg/mL | > 40 µg/mL | 89 µg/mL (≈ 246 µM) | 125 µg/mL (≈ 345 µM) | > 50 µg/mL | > 20 µg/mL | > 50 µg/mL | 55 µg/mL (≈ 152 µM) | 43 µg/mL (≈ 119 µM) | > 50 µg/mL | > 20 µg/mL |
| O=C1c2ccccc2N(Cc2ccccc2)S(=O)(=O)N1COCc1ccccc1 | 15 µg/mL (≈ 36.7 µM) | 20 µg/mL (≈ 49 µM) | 100 µg/mL (≈ 245 µM) | > 40 µg/mL | 20 µg/mL | 3.5 µg/mL (≈ 8.57 µM) | 3.7 µg/mL (≈ 9.06 µM) | > 5 µg/mL | > 5 µg/mL | > 5 µg/mL | 3 µg/mL (≈ 7.34 µM) |
